Assays:
[1] = target: Intestinal-type alkaline phosphatase (Homo sapiens, UniProt P09923); assay: Inhibition of IAP by analogous luminescence assay
[2] = target: T1, Alkaline phosphatase, tissue-nonspecific isozyme (Homo sapiens, UniProt P05186); assay: Inhibition of TNAP by analogous luminescence assay
T1 sequence (P05186 whole entry): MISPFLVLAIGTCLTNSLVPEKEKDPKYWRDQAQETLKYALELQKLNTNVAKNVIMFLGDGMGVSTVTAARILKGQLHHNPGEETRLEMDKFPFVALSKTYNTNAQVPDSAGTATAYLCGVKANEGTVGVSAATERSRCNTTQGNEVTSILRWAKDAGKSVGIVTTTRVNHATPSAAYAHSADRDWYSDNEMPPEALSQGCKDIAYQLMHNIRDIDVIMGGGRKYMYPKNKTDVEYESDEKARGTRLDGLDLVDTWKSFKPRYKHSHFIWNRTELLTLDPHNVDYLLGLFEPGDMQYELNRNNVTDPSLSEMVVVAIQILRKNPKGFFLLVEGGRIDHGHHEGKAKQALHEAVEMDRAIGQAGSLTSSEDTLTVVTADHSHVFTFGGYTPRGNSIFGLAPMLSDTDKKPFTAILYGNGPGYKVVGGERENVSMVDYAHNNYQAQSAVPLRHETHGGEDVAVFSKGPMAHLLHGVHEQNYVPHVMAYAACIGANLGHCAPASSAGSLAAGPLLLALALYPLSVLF

[3] = target: Alkaline phosphatase, germ cell type (Homo sapiens, UniProt P10696); assay: Inhibition of GCAP by analogous luminescence assay
Sequence of Alkaline phosphatase, germ cell type (P10696 whole entry): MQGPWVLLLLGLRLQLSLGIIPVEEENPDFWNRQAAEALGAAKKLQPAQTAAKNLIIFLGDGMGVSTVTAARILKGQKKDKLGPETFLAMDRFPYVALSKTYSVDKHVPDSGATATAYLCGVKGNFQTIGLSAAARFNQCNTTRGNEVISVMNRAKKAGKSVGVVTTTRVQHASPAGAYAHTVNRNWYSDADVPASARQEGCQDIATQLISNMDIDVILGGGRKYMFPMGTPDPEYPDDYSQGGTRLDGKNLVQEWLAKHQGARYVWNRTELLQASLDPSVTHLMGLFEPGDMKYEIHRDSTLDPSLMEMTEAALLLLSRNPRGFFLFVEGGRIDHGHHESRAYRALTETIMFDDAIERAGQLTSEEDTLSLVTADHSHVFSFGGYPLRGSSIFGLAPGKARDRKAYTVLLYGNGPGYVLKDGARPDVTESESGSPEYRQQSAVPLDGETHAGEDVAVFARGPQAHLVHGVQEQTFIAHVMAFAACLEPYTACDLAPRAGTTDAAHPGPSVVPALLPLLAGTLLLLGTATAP
How it was run: (§1)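 GCAP and PLAP IC50s were measured together in dose-response runs on a separate occasion, using enzyme concentrations that differed from those of the main assays.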

[4] = Selectivity ratio of IC50 for IAP to IC50 for PLAP
[5] = Selectivity ratio of IC50 for TNAP to IC50 for PLAP
[6] = Selectivity ratio of IC50 for GCAP to IC50 for PLAP; how it was run: as §1

Sequence of Intestinal-type alkaline phosphatase (P09923 whole entry): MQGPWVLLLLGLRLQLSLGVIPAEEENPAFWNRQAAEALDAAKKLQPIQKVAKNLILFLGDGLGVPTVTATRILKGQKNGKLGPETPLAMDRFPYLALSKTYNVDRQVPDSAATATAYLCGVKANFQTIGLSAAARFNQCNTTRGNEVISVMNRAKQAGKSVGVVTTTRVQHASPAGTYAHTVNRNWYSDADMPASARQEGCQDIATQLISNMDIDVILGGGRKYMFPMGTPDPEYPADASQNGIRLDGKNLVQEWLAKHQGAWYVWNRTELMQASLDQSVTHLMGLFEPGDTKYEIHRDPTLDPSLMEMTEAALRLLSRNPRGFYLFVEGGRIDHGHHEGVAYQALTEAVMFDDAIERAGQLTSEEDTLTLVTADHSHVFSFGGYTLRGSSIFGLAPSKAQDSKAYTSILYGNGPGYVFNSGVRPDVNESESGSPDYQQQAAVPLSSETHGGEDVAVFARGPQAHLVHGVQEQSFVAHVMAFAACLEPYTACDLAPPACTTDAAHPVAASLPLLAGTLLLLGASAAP

Structure (SMILES)	IC50 [1]	IC50 [2]	further results
Cn1c(=O)c2[nH]cnc2n(C)c1=O [THEOPHYLLINE]	> 5 µM		
Cc1nc2ccccc2n1CC(=O)c1ccc(O)c(O)c1	> 100 µM	26.3 µM	IC50 [3]: 9.4 µM
Cc1cnn(CC(=O)c2ccc(O)c(O)c2)c1		> 100 µM	Ratio IC50 [4]: 25
Cc1cc(C)nc(SCC(=O)c2ccc(O)c(O)c2)n1			IC50 [3]: 0.6 µM
O=C(Cn1ccnc1)c1ccc(O)c(O)c1		> 100 µM	Ratio IC50 [5]: > 32; Ratio IC50 [4]: 15; Ratio IC50 [6]: 0.6; IC50 [3]: 1.2 µM
CC(C)NCC(=O)c1ccc(O)c(O)c1		> 100 µM	
O=C(Cn1cnnc1)c1ccc(O)c(O)c1		> 100 µM	
Cc1nc(Br)cn1CC(=O)c1ccc(O)c(O)c1		8.7 µM	Ratio IC50 [5]: 1.7
c1ccc([C@H]2CN3CCSC3=N2)cc1 [LEVAMISOLE]	> 5 µM		
O=C(Cn1ccnc1-c1ccccc1)c1ccc(O)c(O)c1		> 100 µM	
O=C(CNc1nc2ccccc2[nH]1)c1ccc(O)c(O)c1		93.8 µM	Ratio IC50 [6]: 0.7; IC50 [3]: 6.2 µM
CC(C)C[C@H](N)C(=O)O [LEUCINE]	> 5 µM		
CCc1nccn1CC(=O)c1ccc(O)c(O)c1	> 100 µM	> 100 µM	Ratio IC50 [5]: > 27; Ratio IC50 [4]: > 24; Ratio IC50 [6]: 2.1; IC50 [3]: 1.7 µM
N[C@@H](Cc1c[nH]c2ccccc12)C(=O)O [TRYPTOPHAN]	> 5 µM		
N[C@@H](Cc1ccccc1)C(=O)O [PHENYLALANINE]	> 5 µM		

The next lines start with results.

IC50 [1]	IC50 [2]	Structure (SMILES)	further results
> 5 µM		N=C(N)NCCCC[C@H](N)C(=O)O	
> 5 µM		CC(C)C[C@H](N)C(N)=O [LEUCINE AMIDE]	
	47.5 µM	O=C(Cn1cnc(Br)c1)c1ccc(O)c(O)c1	
	41.1 µM	Cc1cn(CC(=O)c2ccc(O)c(O)c2)cn1	Ratio IC50 [5]: 7
	> 100 µM	Cc1cc2ncn(CC(=O)c3ccc(O)c(O)c3)c2cc1C	
	78.3 µM	Cc1nccn1CC(=O)c1ccc(O)c(O)c1	IC50 [3]: 30.5 µM
	29.2 µM	COc1ccc2c(c1OC)C(=O)OC2CC(=O)c1ccc(O)c(O)c1 (configuration not stated)	
	18 µM	O=C(Cn1cnc2ccccc21)c1ccc(O)c(O)c1	IC50 [3]: 2.7 µM
	8 µM	COc1ccc(-n2nnnc2SCC(=O)c2ccc(O)c(O)c2)cc1	
